Compound activity deposited in PubChem BioAssay by several laboratories.
Lmaj promast: Leishmania major promastigote growth inhibition, primary screen. AID 1063, 2008. inhibition, % at 10 µM. Leishmania major promastigotes, resazurin fluorescence viability. actives 9% (n = 200,000); in the data active = inhibition above about 50%;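 note: promastigotes grown with compound for 44 hours at 28 °C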
PMI act hi M6P: human PMI activators, high substrate, primary screen, biochemical, fluorescence intensity, near-saturating mannose 6-phosphate; Mannose-6-phosphate isomerase (Homo sapiens), P34949; activation factor at 20 µM; coupled PMI enzyme assay, resazurin fluorescence, 20 min; stronger effect = higher value; 1 = untreated enzyme, 0 = substrate-free blank; actives 0.34% (n = 190,000);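 active = activation factor of 2 or more at 20 µM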
Target sequence (P34949 whole entry, looked up): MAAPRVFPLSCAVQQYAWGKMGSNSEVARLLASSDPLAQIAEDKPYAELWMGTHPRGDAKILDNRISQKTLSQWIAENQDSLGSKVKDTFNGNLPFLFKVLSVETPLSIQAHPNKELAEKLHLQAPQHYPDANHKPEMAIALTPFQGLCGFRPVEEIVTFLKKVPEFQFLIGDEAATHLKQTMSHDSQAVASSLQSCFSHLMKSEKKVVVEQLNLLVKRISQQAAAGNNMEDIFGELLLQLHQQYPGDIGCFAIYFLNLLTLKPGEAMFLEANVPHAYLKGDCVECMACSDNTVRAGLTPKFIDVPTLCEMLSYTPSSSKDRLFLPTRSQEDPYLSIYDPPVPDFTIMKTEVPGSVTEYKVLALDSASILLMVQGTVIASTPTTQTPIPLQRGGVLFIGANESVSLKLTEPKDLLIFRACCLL
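Technique: Diaphorase-driven resazurin-to-resorufin fluorescence, excitation 544, emission 590 nm | Assay system: Human PMI in coupled enzyme assay | Times: Enzyme reaction with compound 20 min at room temperature | Medium: HEPES-buffered pH 7.4 with magnesium and detergent | Reagent: Mannose-6-phosphate 1.0 mM (near-saturating) plus 0.22 mM NADP+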
WT yeast gro inh: growth inhibition of WT strain, primary screen, mitochondrial fusion inhibitor project, WT and mutant strains, chemical genetic | mitochondrial fusion phenotypic screen | inhibition, % at 10 µM | actives 2.1% (n = 190,000) | AID 1362, 2008; in the data active = inhibition above about 58%; tested in S. cerevisiae
PMI act: activators of human PMI, primary screen, biochemical, fluorescence intensity, near-Km mannose 6-phosphate. Mannose-6-phosphate isomerase (Homo sapiens), P34949. purified human PMI, coupled resazurin fluorescence, 20 min; stronger effect = higher value; 1 = vehicle control, 0 substrate-free wells. activation factor at 20 µM. actives 0.005% (n = 190,000);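 active = activation factor of 2 or more at 20 µM, relative to plate controls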
Diaph act CS: compounds boosting diaphorase resazurin reduction – biochemical, uHTS, resorufin fluorescence, counter-screen for diaphorase-coupled primary assays, primary screen. activation factor at 20 µM. AID 1229, 2008. actives 0.005% (n = 190,000). Diaphorase/resazurin coupled assay, 16 min; stronger effect = higher value; 1 = vehicle wells, 0 = NADH-free wells;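 active = diaphorase activity raised at least twofold by the compound at 20 µM; inactive = activation factor below 2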
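Test system: Clostridium kluyveri diaphorase, purified enzyme. Buffer or medium: 50 mM HEPES pH 7.4 buffer plus MgCl2 and Tween 20. Also added: 0.114 mM NADH and 0.1 mM resazurin, final amounts. Dosing: compound 20 µM once, DMSO 1%. Schedule: 16 min enzyme reaction, ambient temperature. Detection: fluorescence of resorufin, 544 nm excitation, 590 nm emission.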
Numbers without * were called inactive; . = no result shown. Compounds with a hit are over-represented: about 10% of the library has one in this group of screens.

SMILES | Lmaj promast | PMI act hi M6P | WT yeast gro inh | PMI act | Diaph act CS
C=C(C)C1CC=C(C)/C(=N/NC(=O)COc2ccc(C)cc2)C1 (centres undefined) | 2 | 1 | -10 | 1 | 1
O=C(Nc1nc2cc(Cl)ccc2s1)C1CCCN(S(=O)(=O)c2cccc3cccnc23)C1 (centres undefined) | 38 | 1 | 39 | 1 | 0.8
CCOc1cc(S(=O)(=O)N2CC=C(c3ccc(F)cc3)CC2)c(OCC)cc1-n1cnnn1 | 62* | 0.9 | 12 | 0.9 | 0.9
O=[N+]([O-])c1cccc(-c2csc(N/N=C/c3cccc(O)c3)n2)c1 | 98* | 0.9 | 84* | 1 | 0.8
Clc1ccc(Cn2c(-c3cccnc3Cl)nc3ccccc32)c(Cl)c1 | 99* | 0.9 | 9 | 0.9 | 0.7
S=C(Nc1ccc2nccnc2c1)N1CCOCC1 | -4 | 0.3 | -6 | 0.6 | 0.8
Cc1ccc2nc(C)cc(C(=O)N3CCCC(CO)(Cc4ccccc4C)C3)c2c1 (centres undefined) | 61* | 1 | 34 | 0.9 | 0.8
C=CCc1cc(Cl)ccc1OCCN(C)C | 96* | 1.1 | -17 | 1 | 0.9
O=C(CN(c1ccc(F)cc1)S(=O)(=O)c1ccc2c(c1)OCCO2)Nc1ccccc1 | 80* | 0.9 | 25 | 0.8 | 0.8
Cc1ccc(NC(=S)NCCCN2CCOCC2)cc1 | 78* | 1.1 | -6 | 1 | 0.9
COc1ccc(Cc2n[nH]c(=S)n2Cc2ccccc2)cc1Cl | 97* | 0.9 | 9 | 0.9 | 0.9
O=c1c2ccccc2n(Cc2cccc(F)c2)c(=O)n1C1CCCC1 | 64* | 0.8 | 76* | 0.8 | 0.8
O=C(C1=C[C@H](C2CC2)C[C@H](OCc2ccc(CO)cc2)O1)N1CCOCC1 | -8 | 0.9 | 7 | 0.9 | 0.7
Cc1ccccc1Nc1nc(N)nc(COC(=O)C2CCCCC2)n1 | 0 | 1 | 16 | 0.9 | 0.9
O=C(CSc1ccc(-c2ccccc2)nn1)Nc1ccc2c(c1)OCCO2 | 1 | 1 | -1 | 0.9 | 0.8
CCN1CCCC1CNCc1ccccc1OCc1ccc(F)cc1 (centres undefined) | 100* | 1.1 | 3 | 1.1 | 0.9
CCCCC(=O)NC(=S)Nc1c(C)cc(Br)cc1C | -4 | 0.8 | 18 | 0.7 | 0.8
O=S(=O)(c1ccc(Cl)cc1)N1CCN(Cc2c[nH]c3ccccc23)CC1 | 52* | 1 | 8 | 0.9 | 0.8
Cn1c(-c2ccc3c(c2)OCO3)cnc1NCc1cccc(Cl)c1 | 93* | 1 | 51 | 1 | 0.9
O=C(NNc1nc(-c2ccc(Cl)cc2)cs1)c1ccco1 | 58* | 0.9 | 13 | 1 | 0.9
CC(Sc1ncnc2ccccc12)C(=O)Nc1ccc2c(c1)OCO2 (centres undefined) | 80* | 0.8 | 38 | 0.9 | 0.9
COc1ccc(CCN2C(=S)N(C)C(=O)C2CC(=O)Nc2ccc(OC)cc2)cc1 (centres undefined) | 12 | 1 | 0 | 0.9 | 0.9
CCc1ccc(CN2CCCC(CNS(=O)(=O)c3ccc(OC)cc3)C2)cc1 (centres undefined) | 84* | 1 | 4 | 1 | 1
CCN(CC)S(=O)(=O)c1cc(C(=O)OC)ccc1Cl | 6 | 0.9 | -13 | 0.9 | 0.9
Cn1ncc(Br)c1C(=O)NC12CC3CC(CC(C3)C1)C2 | 2 | 1.1 | 0 | 1.1 | 0.9
SMILES | Lmaj promast | PMI act hi M6P | WT yeast gro inh | PMI act | Diaph act CS
CCCCN1C(=O)C(=Nc2cccc3cnccc23)c2ccccc21 | 77* | 0.4 | 6 | 0.7 | 0.8
CC(C)CN1CCN(Cc2nc(C(C)C)cs2)CC1CCO (centres undefined) | 7 | 1 | -12 | 1 | 1.1
C#CC(=O)N(c1cc(OC)ccc1OC)C(C(=O)NC1CCCC1)c1cccs1 (centres undefined) | 101* | 1 | 3 | 1 | 0.9
O=C(NCc1ccco1)c1cccc(C(F)(F)F)c1 | -2 | 0.9 | 9 | 1 | 0.9
Cc1cccc(OCC(=O)N2CCC(N3CCCCCC3)CC2)c1 | 92* | 1.1 | -7 | 1.1 | 1
CN1CCN(c2nc(-c3ccncc3)nc3ccccc23)CC1 | 100* | 0.9 | -5 | 0.9 | 0.9
CCCC(=O)c1c[nH]c(C(=O)NCc2ccco2)c1 | -3 | 1 | 24 | 1 | 0.8
Cc1ccc2c(c1)C1C=CCC1C(C(=O)O)N2 (centres undefined) | 6 | 1.8 | 3 | 1.5 | 0.4
Cc1ccc(Cl)cc1NC(=O)C(Cc1ccccc1)N1C(=O)C2C3CCC(C3)C2C1=O (centres undefined) | 18 | 0.9 | 4 | 0.9 | 0.8
COc1ccc(N(C(=O)CCl)C(C(=O)NC2CCCCC2)c2cccnc2)cc1 (centres undefined) | 98* | 1.2 | 4 | 1.1 | 1
O=C(N/N=C1\CCCc2ccccc21)c1ccccc1[N+](=O)[O-] | 100* | 1 | -8 | 1.1 | 1.1
COc1ccc(N2CCN(C(=O)CCn3nnc4ccccc43)CC2)cc1 | 89* | 0.9 | -13 | 0.9 | 0.8
O=C(COC(=O)C1CC1)Nc1ccccc1Sc1ccccc1 | -5 | 1 | -4 | 1 | 0.9
COc1ccc2[nH]c3c(N4CC(C)OC(C)C4)ncnc3c2c1 (centres undefined) | 39 | 1 | 47 | 0.9 | 0.9
CCN(CCNC(=O)C1CCN(S(C)(=O)=O)CC1)c1ccccc1 | 0 | 0.9 | 25 | 0.9 | 0.9
Fc1cccc(NC(=S)NCc2ccccn2)c1 | 63* | 0.9 | 16 | 0.8 | 0.9
Cc1ccc2[nH]cc(CCNC(=O)CN3C(=O)c4ccccc4C3=O)c2c1 | -3 | 0.8 | 11 | 0.8 | 0.9
O=C(Nc1ccccn1)c1ccco1 | -2 | 1 | 70* | 1 | 1
COc1cccc(OC)c1CN1CCCC(C(=O)c2ccccc2SC)C1 (centres undefined) | 65* | 1 | 3 | 1 | 1
CC(C)c1csc(CN2CCN(Cc3ccc(F)cc3)C(CCO)C2)n1 (centres undefined) | 81* | 0.8 | -2 | 0.8 | 0.8
COc1ccc(NC(=O)CC2(Cc3ccccc3)CCOC(C)(C)C2)cc1 (centres undefined) | 55* | 1.1 | -12 | 0.9 | 1
CCCCCCCC(=O)N/N=C/c1cccnc1 | -1 | 1 | -7 | 1.1 | 0.9
CCCCC1(C)OC(=O)C(=Cc2c[nH]c3ccccc23)C(=O)O1 (centres undefined) | 4 | 1 | -5 | 1.2 | 1
COCCn1c(=NC(=O)c2cc3ccccc3oc2=O)sc2cc(S(N)(=O)=O)ccc21 | -8 | 1 | -5 | 0.8 | 0.8
CN1CCN(S(=O)(=O)c2ccc(NC(=O)COc3ccccc3Cl)cc2)CC1 | -7 | 0.6 | 2 | 1 | 1.1
